Reference: ChEMBL document CHEMBL2413043, “5-Nitro-2-furfuriliden derivatives as potential anti-Trypanosoma cruzi agents: design, synthesis, bioactivity evaluation, cytotoxicity and exploratory data analysis” (Bioorg Med Chem, 2013)

Experiments:
Trypanosoma cruzi [1] = assay: Antitrypanosomal activity against epimastigotes of Trypanosoma cruzi Y assessed as parasite growth inhibition after 5 days by spectrophotometric analysis; type: functional, organism-based; settings: for IC50: Trypanosoma cruzi, Y, 120 h
Outline: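 Stationary-phase epimastigotes (10-day culture, 28 °C) diluted in LIT medium with 10% fetal calf serum to 2.0 x 10^6 parasites/mL. Compounds dissolved in DMSO (final ≤1.0%), 0.25–180.0 µM, incubated 28 °C for 5 days. Growth read at A580 versus day 0 and untreated controls as percent growth inhibition. Triplicates; IC50 by sigmoid dose–response fit, at least five concentrations.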

[2] = Selectivity index, ratio of IC50 for human FN1 fibroblasts to IC50 for epimastigotes of Trypanosoma cruzi Y
Outline: (§1)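 Selectivity index taken as IC50 in the mammalian cell line (J774 or FN1) divided by IC50 against Y-strain epimastigotes.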

[3] = Cytotoxicity against human FN1 fibroblasts after 24 hrs by MTT assay
Outline: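 Human FN1 fibroblasts kept in RPMI 1640 with 10% FBS at 37 °C, 5% CO2. Plated in triplicate at 1 x 10^4 cells/well, incubated overnight, then treated 24 h with 12.5–200 µM. MTT at 5 mg/mL for 2 h, formazan dissolved in 0.1 N HCl in isopropanol, absorbance at 540 nm, IC50 determined.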

J774 = assay: Cytotoxicity against mouse J774 cells after 48 hrs by MTT assay; type: cell-based; settings: J774, 48 h
Outline: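 J774 murine macrophages in RPMI 1640 with 10% FBS, 37 °C, 5% CO2. Seeded at 1.0 x 10^4 cells/well in RPMI 1640 with 5% heat-inactivated fetal calf serum, attached 24 h. Exposed 48 h to 0.8–400.0 µM. MTT at 0.4 mg/mL final for 3 h at 37 °C, formazan in DMSO, A595. IC50 is the mean of six experiments, sigmoid fit, at least five concentrations.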

[4] = Selectivity index, ratio of IC50 for mouse J774 cells to IC50 for epimastigotes of Trypanosoma cruzi Y; type: toxicity, cell-based; settings: read-out: Ratio IC50; outline: as §1
Trypanosoma cruzi [5] = assay: Ratio of nifurtimox IC50 to compound IC50 for epimastigotes of Trypanosoma cruzi Y; type: functional

In the case of `CC(=O)N1N=C(c2ccc(Br)cc2)OC1c1ccc([N+](=O)[O-])o1` (centres undefined), the “log(1/C)” value (Trypanosoma cruzi [1]) is reported as 5.01 and the IC50 (Trypanosoma cruzi [1]) is reported as 9.59 µM.

For `CC(=O)N1N=C(c2ccc(I)cc2)OC1c1ccc([N+](=O)[O-])o1` (centres undefined), the “log(1/C)” value (Trypanosoma cruzi [1]) was 4.93 and the IC50 (Trypanosoma cruzi [1]) was 11.5 µM.

For `N#Cc1ccc(C(=O)N/N=C/c2ccc([N+](=O)[O-])o2)cc1`, the “log(1/C)” value (Trypanosoma cruzi [1]) was 4.9 and the IC50 (Trypanosoma cruzi [1]) was 12.5 µM.

With `CCCCc1ccc(C(=O)N/N=C/c2ccc([N+](=O)[O-])o2)cc1` the “Ratio IC50” value [2] was 93.33, the IC50 [3] was 98 µM and the IC50 (J774) was 28.1 µM. For the same compound, the selectivity ratio [4] was 26.7, the “Ratio IC50” value (Trypanosoma cruzi [5]) was 3 and the “log(1/C)” value (Trypanosoma cruzi [1]) was 5.98. It also gave an IC50 (Trypanosoma cruzi [1]) of 1.05 µM.

In the case of `O=C(N/N=C/c1ccc([N+](=O)[O-])o1)c1ccc(Br)cc1`, the “log(1/C)” value (Trypanosoma cruzi [1]) is reported as 5.42 and the IC50 (Trypanosoma cruzi [1]) is reported as 3.74 µM.

In the case of `O=C(N/N=C/c1ccc([N+](=O)[O-])o1)c1ccc(I)cc1`, the “log(1/C)” value (Trypanosoma cruzi [1]) is reported as 5.49 and the IC50 (Trypanosoma cruzi [1]) is reported as 3.21 µM.

With `CC(=O)N1N=C(c2ccccc2)OC1c1ccc([N+](=O)[O-])o1` (centres undefined) the “log(1/C)” value (Trypanosoma cruzi [1]) was 4.99 and the IC50 (Trypanosoma cruzi [1]) was 10.2 µM.

Compound `CC(=O)N1N=C(c2ccc(C)cc2)OC1c1ccc([N+](=O)[O-])o1` (centres undefined) has a log(1/C) (Trypanosoma cruzi [1]) of 5.01 and an IC50 (Trypanosoma cruzi [1]) of 9.84 µM.

In the case of `CC(=O)N1N=C(c2ccc(C#N)cc2)OC1c1ccc([N+](=O)[O-])o1` (centres undefined), the “log(1/C)” value (Trypanosoma cruzi [1]) is reported as 4.87 and the IC50 (Trypanosoma cruzi [1]) is reported as 13.4 µM.

In the case of `COc1ccc(C2=NN(C(C)=O)C(c3ccc([N+](=O)[O-])o3)O2)cc1` (centres undefined), the “log(1/C)” value (Trypanosoma cruzi [1]) is reported as 5.03 and the IC50 (Trypanosoma cruzi [1]) is reported as 9.26 µM.

With `CC(=O)N1N=C(c2ccc(Cl)cc2)OC1c1ccc([N+](=O)[O-])o1` (centres undefined) the “Ratio IC50” value [2] was over 17, the IC50 [3] was over 200 µM and the IC50 (J774) was over 400 µM. The selectivity ratio [4] was over 34, the “log(1/C)” value (Trypanosoma cruzi [1]) was 4.94 and the IC50 (Trypanosoma cruzi [1]) was 11.5 µM.

For `CC(=O)N1N=C(c2ccc([N+](=O)[O-])cc2)OC1c1ccc([N+](=O)[O-])o1` (centres undefined), the “Ratio IC50” value [2] was over 14, the IC50 [3] was over 200 µM and the IC50 (J774) was 114 µM. For the same compound, the selectivity ratio [4] was 8.21, the “log(1/C)” value (Trypanosoma cruzi [1]) was 4.85 and the IC50 (Trypanosoma cruzi [1]) was 13.9 µM.

With `CCCCc1ccc(C2=NN(C(C)=O)C(c3ccc([N+](=O)[O-])o3)O2)cc1` (centres undefined) the “Ratio IC50” value [2] was 22.49, the IC50 [3] was 186 µM and the IC50 (J774) was over 400 µM. The selectivity ratio [4] was over 48, the “log(1/C)” value (Trypanosoma cruzi [1]) was 5.08 and the IC50 (Trypanosoma cruzi [1]) was 8.27 µM.

For `CC(=O)N1N=C(c2ccc(C(F)(F)F)cc2)OC1c1ccc([N+](=O)[O-])o1` (centres undefined), the “log(1/C)” value (Trypanosoma cruzi [1]) was 4.95 and the IC50 (Trypanosoma cruzi [1]) was 11.1 µM.

For `O=C(N/N=C/c1ccc([N+](=O)[O-])o1)c1ccccc1`, the “log(1/C)” value (Trypanosoma cruzi [1]) was 5.35 and the IC50 (Trypanosoma cruzi [1]) was 4.44 µM.

In the case of `O=C(N/N=C/c1ccc([N+](=O)[O-])o1)c1ccc(Cl)cc1`, the “Ratio IC50” value [2] is reported as over 49.63, the IC50 [3] is reported as over 200 µM and the IC50 (J774) is reported as 57.1 µM. For the same compound, the selectivity ratio [4] was 14.2, the “log(1/C)” value (Trypanosoma cruzi [1]) was 5.39 and the IC50 (Trypanosoma cruzi [1]) was 4.03 µM.

In the case of `COc1ccc(C(=O)N/N=C/c2ccc([N+](=O)[O-])o2)cc1`, the “log(1/C)” value (Trypanosoma cruzi [1]) is reported as 5.4 and the IC50 (Trypanosoma cruzi [1]) is reported as 3.94 µM.

In the case of `O=C(N/N=C/c1ccc([N+](=O)[O-])o1)c1ccc([N+](=O)[O-])cc1`, the “Ratio IC50” value [2] is reported as 18.83, the IC50 [3] is reported as 178 µM and the IC50 (J774) is reported as 79.1 µM. For the same compound, the selectivity ratio [4] was 8.37, the “log(1/C)” value (Trypanosoma cruzi [1]) was 5.02 and the IC50 (Trypanosoma cruzi [1]) was 9.45 µM.

With `Cc1ccc(C(=O)N/N=C/c2ccc([N+](=O)[O-])o2)cc1` the “log(1/C)” value (Trypanosoma cruzi [1]) was 5.43 and the IC50 (Trypanosoma cruzi [1]) was 3.71 µM.

With `O=C(N/N=C/c1ccc([N+](=O)[O-])o1)c1ccc(C(F)(F)F)cc1` the “log(1/C)” value (Trypanosoma cruzi [1]) was 5.35 and the IC50 (Trypanosoma cruzi [1]) was 4.42 µM.

For `O=C(Cn1ccnc1[N+](=O)[O-])NCc1ccccc1` [BENZNIDAZOLE], the “Ratio IC50” value [2] was over 9, the IC50 [3] was over 200 µM and the IC50 (J774) was over 400 µM. The selectivity ratio [4] was over 18 and the IC50 (Trypanosoma cruzi [1]) was 22.7 µM.

In the case of `CC1CS(=O)(=O)CCN1/N=C/c1ccc([N+](=O)[O-])o1` (centres undefined) [NIFURTIMOX], the “Ratio IC50” value [2] is reported as over 53, the IC50 [3] is reported as over 200 µM and the IC50 (J774) is reported as 280 µM. The selectivity ratio [4] was 74.2.
